Results: ChEMBL document CHEMBL1141606, “7-Azaindole derivatives as potential partial nicotinic agonists” (Bioorg Med Chem Lett, 2008)
Active and inactive are the calls of the source. The calls are words filed in the database; no cut-off is given here.

Tests used:
[1] = target: T1, Neuronal acetylcholine receptor; alpha4/beta2 (Rattus norvegicus) (UniProt P09483+P12390); experiment: (§1) Displacement of [3H]cytisine from alpha-4-beta-2 nAChR in rat brain membrane; type: cell membranes
How it was run: (§2)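 Competition binding against [3H]cytisine on rat brain membranes at a contract lab, following a published nicotinic binding protocol. Affinity reported as Ki.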

[2] = target: T2, Neuronal acetylcholine receptor; alpha4/beta2 (Rattus norvegicus, UniProt P09483+P12390); experiment: as §1; type: cell membranes; how it was run: as §2
[3] = target: T1, Neuronal acetylcholine receptor; alpha4/beta2 (Rattus norvegicus); experiment: Antagonist activity at alpha-4-beta-2 nAChR in rat striatal slices assessed as blockade of nicotine-induced [3H]dopamine release at 10 uM; parameters: scale not given: the % may be the effect or the level left; details: Striatum, Slice
[4] = Oral bioavailability in rat; type: ADME, organism-based; details: in vivo
How it was run: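 Rat pharmacokinetic study with both intravenous and oral dosing; oral bioavailability (%) derived by comparing the two routes.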

[5] = target: T1, Neuronal acetylcholine receptor; alpha4/beta2 (Rattus norvegicus); experiment: Agonist activity at alpha4beta2 nAChR in rat striatal membranes assessed as effect on [3H]dopamine release; type: functional; details: Striatum, Slice, in the assay text read “striatal slices” for “striatal membranes”
How it was run: (§3)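 Rat striatal slices were used for [3H]dopamine release. Test compound was added with the K+ pulse for 5 min, at 10 nM (t = 50 min) and 1 µM (t = 90 min). […] In parallel runs, mecamylamine (0.1 µM) or DHβE (1 µM) sensitivity was read as percent inhibition of evoked release.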

[6] = Ratio of drug level in brain to plasma in po dosed rat; type: ADME, organism-based
How it was run: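 Rat iv/po pharmacokinetic study. Drug levels were measured in brain (ng/g) and plasma (ng/ml) after oral administration, and the brain-plasma ratio was derived from them.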

[7] = Drug level in po dosed rat plasma; type: ADME, organism-based; parameters: route oral
How it was run: (§4)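 Rats dosed orally; drug concentrations at Cmax measured in brain tissue (ng/g) and in plasma (ng/ml).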

[8] = Drug level in po dosed rat brain; type: ADME, organism-based; parameters: route oral; how it was run: as §4
[9] = target: T1, Neuronal acetylcholine receptor; alpha4/beta2 (Rattus norvegicus); experiment: Agonist activity at alpha-4-beta-2 nAChR in rat striatal membranes assessed as effect on [3H]dopamine release relative to nicotine; type: functional; details: Striatum, Slice, in the assay text read “striatal slices” for “striatal membranes”; how it was run: as §3
[10] = Metabolic stability in human liver; type: ADME, tissue-based
How it was run: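 In vitro incubation with human liver homogenate; metabolic stability expressed as half-life (t1/2, min).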

[11] = target: T2, Neuronal acetylcholine receptor; alpha4/beta2; experiment: Displacement of [3H]L-nicotine from alpha-4-beta-2 nAChR in rat cerebral cortex; type: tissue-based

T2 sequence (P09483 whole entry): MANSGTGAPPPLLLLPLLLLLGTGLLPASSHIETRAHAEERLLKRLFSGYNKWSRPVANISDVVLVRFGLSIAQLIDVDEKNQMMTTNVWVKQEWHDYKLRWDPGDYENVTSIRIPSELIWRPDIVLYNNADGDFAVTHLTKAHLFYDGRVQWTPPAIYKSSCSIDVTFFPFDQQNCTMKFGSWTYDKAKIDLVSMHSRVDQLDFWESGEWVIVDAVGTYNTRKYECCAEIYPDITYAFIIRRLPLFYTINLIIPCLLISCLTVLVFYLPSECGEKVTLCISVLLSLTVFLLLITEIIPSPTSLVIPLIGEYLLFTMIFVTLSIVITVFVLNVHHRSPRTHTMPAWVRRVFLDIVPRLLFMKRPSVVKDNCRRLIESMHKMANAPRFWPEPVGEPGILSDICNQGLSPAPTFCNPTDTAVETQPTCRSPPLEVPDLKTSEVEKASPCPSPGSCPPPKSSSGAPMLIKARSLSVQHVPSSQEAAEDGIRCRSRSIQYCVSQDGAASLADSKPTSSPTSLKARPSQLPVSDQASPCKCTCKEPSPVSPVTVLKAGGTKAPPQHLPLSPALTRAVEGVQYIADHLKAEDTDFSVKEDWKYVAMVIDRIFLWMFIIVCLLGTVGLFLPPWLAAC
T2 sequence (P12390 whole entry): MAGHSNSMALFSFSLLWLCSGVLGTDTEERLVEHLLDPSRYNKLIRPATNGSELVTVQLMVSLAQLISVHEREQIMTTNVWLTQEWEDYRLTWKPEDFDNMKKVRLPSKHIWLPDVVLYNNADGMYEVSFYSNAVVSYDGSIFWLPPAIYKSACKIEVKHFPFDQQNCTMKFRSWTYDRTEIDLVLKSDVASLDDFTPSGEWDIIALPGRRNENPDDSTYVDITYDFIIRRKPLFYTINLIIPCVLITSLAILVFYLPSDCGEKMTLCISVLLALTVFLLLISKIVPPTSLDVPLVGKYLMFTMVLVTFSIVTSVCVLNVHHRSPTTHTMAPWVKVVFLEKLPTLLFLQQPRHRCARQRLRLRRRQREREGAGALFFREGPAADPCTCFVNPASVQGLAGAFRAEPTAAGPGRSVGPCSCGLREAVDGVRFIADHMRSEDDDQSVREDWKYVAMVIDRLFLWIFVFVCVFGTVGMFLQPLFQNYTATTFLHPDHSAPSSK

With `Clc1ccnc2[nH]c(C3CCCNC3)cc12` (configuration not stated) the Activity [1] was “inactive”.
With `Clc1ccc2c(C3CCCNC3)c[nH]c2n1` (configuration not stated) the Ki [2] was 2.95 µM.
With `CN1CCC[C@@H]1Cc1cc2cccnc2[nH]1` the Ki [2] was 2.51 µM.
For `CN1CCC[C@H]1Cc1cc2cccnc2[nH]1`, the Ki [2] was 0.691 µM.
For `COc1ccc2cc(C[C@H]3CCCN3)[nH]c2n1`, the Activity [1] was “inactive”.
With `c1cnc2[nH]c(C[C@H]3CCCN3)cc2c1` the Activity [3] was 70%, the bioavailability [4] was 11.3% and the Activity [5] was “Active”. For the same compound, the Kp [6] was 3.7, the Cmax [7] was 120 ng/mL and the Cmax [8] was 280 ng/g. For the same compound, the Activity [9] was 62% and the half-life [10] was 4.43 h.
For `c1cnc2[nH]c(C3CCCNC3)cc2c1` (single isomer, unassigned; (+)), the Activity [1] was “inactive”.
`c1cnc2[nH]cc(C3CCCNC3)c2c1` (configuration not stated) showed a Ki [2] of 2.95 µM.
With `Clc1ccc2cc(C[C@@H]3CCCN3)[nH]c2n1` the Ki [2] was 3.72 µM.
In the case of `Clc1ccc2cc(C3CCCNC3)[nH]c2n1` (single isomer, unassigned; (-)), the Activity [1] is reported as “inactive”.
Work on `c1cnc2[nH]c(C[C@@H]3CCCN3)cc2c1` yielded a Ki [2] of 2.75 µM.
`Fc1ccc2cc(C[C@H]3CCCN3)[nH]c2n1` showed a Ki [2] of 0.316 µM.
With `c1cnc2[nH]c(C3CCNC3)cc2c1` (single isomer, unassigned; (-)) the Ki [2] was 0.251 µM.
In the case of `c1cnc2[nH]c(C3CCNC3)cc2c1` (configuration not stated), the Activity [5] is reported as “Active”.
Work on `Fc1ccc2cc(C[C@@H]3CCCN3)[nH]c2n1` yielded a Ki [2] of 2 µM.
Work on `c1cnc2[nH]c(C3CCCNC3)cc2c1` (single isomer, unassigned; (-)) yielded a Ki [2] of 2 µM.
With `CN[C@@H](C)C/C=C/c1cncc(OC)c1` the Ki [11] was 0.011 µM.
Work on `Br.c1cnc2[nH]c(C3CCNC3)cc2c1` (configuration not stated) yielded a Ki [2] of 0.01 µM and a half-life [10] of 2.23 h.
With `Clc1ccc2cc(C3CCCNC3)[nH]c2n1` (racemic) the Activity [1] was “inactive”.
For `Clc1ccc2cc(C[C@H]3CCCN3)[nH]c2n1`, the Ki [2] was 0.147 µM.
With `c1cnc2[nH]c(C3CCNC3)cc2c1` (racemic) the Ki [2] was 0.016 µM.
Compound `Clc1ccc2cc(C3CCCNC3)[nH]c2n1` (single isomer, unassigned; (+)) has a Ki [2] of 3.46 µM.
With `Brc1ccc2cc(C[C@@H]3CCCN3)[nH]c2n1` the Activity [1] was “inactive”.
For `Brc1ccc2cc(C[C@H]3CCCN3)[nH]c2n1`, the Ki [2] was 0.691 µM.
